PubChem BioAssay AID488992 (Sanford-Burnham Center for Chemical Genomics, 2010)
Active and inactive are the calls of the source.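 Rule for the calls: active = IC50 below 20 µM; inactive = the rest.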

These compounds were tested against Apelin receptor (Homo sapiens) (UniProt P35414) (assay: APJ antagonists, beta-arrestin recruitment, SAR follow-up, cell-based, luminescence, set 3 (AID 488992)). Conditions: CHO-K1 AGTRL-1 PathHunter beta-arrestin.
Outline: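 Assay system: CHO-K1 APJ beta-arrestin complementation cells; reagent: apelin-13 agonist at 10 nM final; dosing: dose-response series; schedule: overnight cell seeding, 90 min compound-agonist exposure at 25 °C; signal: luminescence from beta-gal complementation, read 60 min after detection reagent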

Sequence of Apelin receptor (Homo sapiens) (P35414 whole entry, looked up): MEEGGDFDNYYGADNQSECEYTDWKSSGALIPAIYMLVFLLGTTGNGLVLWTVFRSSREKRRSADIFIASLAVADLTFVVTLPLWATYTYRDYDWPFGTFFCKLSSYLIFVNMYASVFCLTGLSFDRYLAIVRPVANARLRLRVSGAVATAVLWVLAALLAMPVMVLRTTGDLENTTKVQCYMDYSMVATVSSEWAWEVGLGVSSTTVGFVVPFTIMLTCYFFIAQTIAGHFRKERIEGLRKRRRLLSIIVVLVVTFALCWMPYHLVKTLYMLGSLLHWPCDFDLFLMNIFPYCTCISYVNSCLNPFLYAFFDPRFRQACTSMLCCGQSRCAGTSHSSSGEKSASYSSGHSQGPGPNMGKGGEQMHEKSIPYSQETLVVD

Row | SMILES | IC50
1 | Cc1ccnc(SCc2cc(=O)c(OC(=O)c3ccno3)co2)n1 | > 79 µM (inactive)
2 | COc1cc(CSc2nc(C)cc(C)n2)ccc1OC(=O)c1ccc([N+](=O)[O-])cc1 | > 79 µM (inactive)
3 | COc1cc(CSc2nc(C)cc(C)n2)ccc1OC(=O)c1ccccc1 | > 79 µM (inactive)
4 | COc1cc(CSc2nc(C)cc(C)n2)ccc1OC(=O)c1cccnc1 | > 79 µM (inactive)
5 | Cc1ccnc(SCc2cc(=O)c(OC(=O)c3ccc([N+](=O)[O-])o3)co2)n1 | > 79 µM (inactive)
6 | O=C(Nc1ccc(CSc2ncccn2)cc1)c1ccccc1 | > 79 µM (inactive)
7 | CC(=O)Oc1coc(CSc2nccc(C)n2)cc1=O | > 79 µM (inactive)
8 | Cc1ccnc(SCc2cc(=O)c(OC(=O)C(C)C)co2)n1 | > 79 µM (inactive)
9 | Cc1ccnc(SCc2cc(=O)c(OCc3ccc(Cl)c([N+](=O)[O-])c3)co2)n1 | > 79 µM (inactive)
10 | Cc1ccnc(SCc2cc(=O)c(OC(=O)C(C)(C)C)co2)n1 | > 79 µM (inactive)
